In ChEMBL document CHEMBL3739324, “Characterization and Biological Evaluation of Diterpenoids from Casearia graveolens” (J Nat Prod, 2015):
Activity calls are given as the source filed them. No cut-off for these calls is given here.

Legend:
PC-12 [1] = test: Induction of neurite outgrowth in rat PC12 cells incubated for 96 hrs by phase contrast microscopy; assay type: functional, cell-based
Summary of the method: (§1)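 PC12 cells grown at 37 °C in DMEM with 5% FBS, 5% horse serum, penicillin/streptomycin, 5% CO2. Dissociated with 1 mM EGTA in PBS for 15 min, seeded at 3 × 10^4 cells/well on poly-L-lysine. After 24 h, switched to medium with 1% FBS, 1% HS, graded compound levels, with or without NGF (20 ng/mL; 100 ng/mL positive control), for 96 h.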

PC-12 [2] = test: Stimulation of NGF-mediated neurite outgrowth in rat PC12 cells incubated for 96 hrs by phase contrast microscopy; assay type: functional, cell-based; details: for EC50: PC-12, 96 h; summary of the method: as §1

| Compound | Activity (PC-12 [1]) | EC50 (PC-12 [2]) [µM] | Activity (PC-12 [2]) |
| --- | --- | --- | --- |
| C=CC(=C)CC[C@]1(C)[C@H](C)C[C@H](OC)[C@@]23C(=C[C@H](O)C[C@@H]12)[C@@H](OC)O[C@H]3OC | inactive | 3.3 | – |
| C=CC(=C)CC[C@]1(C)[C@H](C)C[C@H](OC)[C@@]23C(=C[C@H](OC(=O)CC)C[C@@H]12)[C@@H](OC(=O)CCC)O[C@H]3OC(C)=O | inactive | > 45 | – |
| C=CC(=C)CC[C@]1(C)[C@H](C)CC[C@@]23C(=C[C@H](O)C[C@@H]12)[C@@H](OC)O[C@H]3OC(C)=O | – | – | inactive |
| C=CC(=C)CC[C@]1(C)[C@H](C)C[C@H](OC)[C@@]23C(=C[C@H](OC(=O)CC)C[C@@H]12)[C@@H](OC)O[C@H]3OC(C)=O | inactive | 4.4 | – |
| C=CC(=C)CC[C@]1(C)[C@H](C)CC[C@@]23C(=C[C@H](OC(=O)CCC)C[C@@H]12)[C@@H](OC(=O)CCC)O[C@H]3OC(C)=O | – | – | inactive |
| C=CC(=C)CC[C@]1(C)[C@H](C)C[C@H](OC)[C@@]23C(=C[C@H](OC(=O)CCC)C[C@@H]12)[C@@H](OC)O[C@H]3OC(C)=O | inactive | 20.6 | – |
| C=CC(=C)CC[C@]1(C)[C@H](C)CC[C@@]23C(=C[C@H](OC(=O)CCC)C[C@@H]12)[C@@H](OC(C)=O)O[C@H]3OC(C)=O | – | – | inactive |
| C=CC(=C)CC[C@]1(C)[C@H](C)CC[C@@]23[C@H](OC(C)=O)O[C@H](OC(=O)CCC)[C@@H]2CC(=O)C[C@@H]13 | – | – | inactive |
| C=CC(=C)CC[C@]1(C)[C@H](C)CC[C@@]23C(=C[C@H](O)C[C@@H]12)[C@@H](OC(=O)CCC)O[C@H]3OC(C)=O | – | – | inactive |
| C=CC(=C)CC[C@]1(C)[C@H](C)C[C@H](OC)[C@@]23C(=C[C@H](OC(=O)CCC)C[C@@H]12)[C@@H](OC(C)=O)O[C@H]3OC(C)=O | inactive | 28.7 | – |
